The source of these data is ChEMBL document CHEMBL1154792, “chi-Conopeptide pharmacophore development: toward a novel class of norepinephrine transporter inhibitor (Xen2174) for pain” (J Med Chem, 2009).

The target in this assay is Sodium-dependent noradrenaline transporter (Homo sapiens, UniProt P23975). The assay is described as follows: Displacement of [3H]nisoxetine from human NET expressed in COS7 cells. It is filed as cell-based. The settings on record: COS-7. The procedure, abridged: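 Membranes from COS-7 cells transfected with human NET were incubated with [3H]nisoxetine (4.3 nM) with or without peptide (1 nM to 100 μM, triplicate) for 1 h at RT. Filter-retained radioactivity was counted by liquid scintillation, and values are given as pIC50. Data are means of 2–5 experiments in triplicate; peptide concentration was set by calibrated HPLC at 214 nm.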
Background: In a radioligand displacement assay an active substance lowers the binding of a labelled ligand.

The source made the active and inactive calls. The rule behind the calls is not given here.

Chain of Sodium-dependent noradrenaline transporter (P23975 whole entry): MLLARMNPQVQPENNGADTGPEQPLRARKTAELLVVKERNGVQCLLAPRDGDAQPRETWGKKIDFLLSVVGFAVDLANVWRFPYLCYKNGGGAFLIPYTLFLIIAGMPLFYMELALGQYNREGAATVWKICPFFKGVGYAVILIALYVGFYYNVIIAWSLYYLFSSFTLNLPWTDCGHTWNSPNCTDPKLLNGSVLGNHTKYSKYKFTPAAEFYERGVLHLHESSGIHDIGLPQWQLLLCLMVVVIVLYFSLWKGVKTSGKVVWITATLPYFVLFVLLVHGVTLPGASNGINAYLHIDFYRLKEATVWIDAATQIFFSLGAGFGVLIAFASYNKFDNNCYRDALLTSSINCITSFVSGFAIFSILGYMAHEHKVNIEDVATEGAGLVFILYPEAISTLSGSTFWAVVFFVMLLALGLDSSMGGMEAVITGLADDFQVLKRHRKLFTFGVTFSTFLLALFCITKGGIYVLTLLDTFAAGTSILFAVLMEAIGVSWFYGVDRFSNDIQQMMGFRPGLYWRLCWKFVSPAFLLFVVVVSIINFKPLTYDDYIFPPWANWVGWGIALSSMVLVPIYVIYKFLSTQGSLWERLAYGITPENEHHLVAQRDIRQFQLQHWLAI

In the case of `CC(C)C[C@@H]1NC(=O)[C@H](CCCCN)NC(=O)[C@H](Cc2ccc(O)cc2)NC(=O)CNC(=O)C[C@@H]2CSSC[C@H](CC(=O)N[C@@H](Cc3cnc[nH]3)C(=O)N3CC[C@H](O)[C@H]3C(=O)N[C@H](CC(=O)O)CSSC[C@H](NC(=O)[C@@H](NC(=O)CNC(=O)[C@@H]3CCC(=O)N3)C(C)C)CC(=O)N2)NC1=O`, the result was inactive.
